Data: ChEMBL document CHEMBL1141180, “Synthesis and antiviral activity of helioxanthin analogues” (J Med Chem, 2005)

Key:
Hepatitis B virus [1] = assay: Effective concentration to inhibit 50% of hepatitis B virus replication in a cell culture model; assay type: functional, organism-based
Human alphaherpesvirus 1 [2] = assay: Effective concentration to inhibit 50 % of Herpes simplex virus type 1 replication in a cell culture model; assay type: functional, organism-based
Human alphaherpesvirus 2 [3] = assay: Effective concentration to inhibit 50 % of herpes simplex virus type 2 replication in a cell culture model;ND=Not determined; settings: Oryctolagus cuniculus
MT2 = assay: Cytotoxicity against MT-2 cell lines of human; assay type: functional; settings: read-out: ID50 (the source's name)
Human alphaherpesvirus 1 [4] = assay: Effective concentration to inhibit 50% of herpes simplex virus type 1 replication in a cell culture model; assay type: functional, organism-based
Hepatitis C virus [5] = assay: Effective concentration to inhibit 50% of hepatitis C virus replication in a cell culture model; assay type: functional, organism-based, Hepacivirus hominis
In short: (§1)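 HCV replicon Huh-Luc/neo cells grown to confluence, then treated with varying drug concentrations in DMEM with 10% dFBS for 3 days. Medium was removed and cells lysed in passive lysis buffer, shaken 15 min at room temperature. Lysate was mixed with luciferase substrate and luminescence read immediately as the measure of replicon activity.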

Human gammaherpesvirus 4 [6] = assay: Effective concentration to inhibit 50% of epstein Barr virus replication in a cell culture model; assay type: functional, organism-based
Human alphaherpesvirus 2 [7] = assay: Effective concentration to inhibit 50 % of Herpes simplex virus type 2 replication in a cell culture model; settings: Oryctolagus cuniculus
CCRF-CEM = assay: Cytotoxicity against CEM cell lines of human; assay type: functional; settings: read-out: ID50 (the source's name)
[8] = Effective concentration to inhibit 50% of human immunodeficiency virus replication in a cell culture model; assay type: functional
Human alphaherpesvirus 2 [9] = assay: Effective concentration to inhibit 50% of herpes simplex virus type 2 replication in a cell culture model; assay type: functional, organism-based
Hepatitis C virus [10] = assay: Percent inhibition against Hepatitis C virus replication in a cell culture model; assay type: functional, Hepacivirus hominis; in short: as §1
[11] = Effective concentration to inhibit 50% of cytomegalovirus (CMV) replication in a cell culture model; assay type: functional
Human gammaherpesvirus 4 [12] = assay: Effective concentration to inhibit 50 % of Epstein Barr virus replication in a cell culture model; assay type: functional, organism-based, epsteinBarr virus
Hepatitis B virus [13] = assay: Effective concentration to inhibit 50 % of hepatitis B virus replication in a cell culture model (3.4>10); assay type: functional, organism-based

Nc1nc2c(ncn2COCCO)c(=O)[nH]1 [ACYCLOVIR]
EC50 (Hepatitis B virus [1]): 0.02 µM | EC50 (Human alphaherpesvirus 1 [2]): 8 µM | EC50 (Human alphaherpesvirus 2 [3]): 51 µM

CCOC(=O)c1c(C(=O)OCC)c(-c2ccc3c(c2)OCO3)c2c3c(ccc2c1O)OCO3
IC50 (MT2): 15 µM | EC50 (Human alphaherpesvirus 1 [4]): > 50 µM | EC50 (Hepatitis B virus [1]): > 10 µM | EC50 (Hepatitis C virus [5]): > 10 µM | EC50 (Human gammaherpesvirus 4 [6]): > 10 µM | EC50 (Human alphaherpesvirus 2 [7]): > 50 µM | IC50 (CCRF-CEM): 39 µM | EC50 [8]: > 15 µM

O=C1c2cc3ccc4c(c3c(-c3ccc5c(c3)OCO5)c2C(=O)N1CCCOCc1ccccc1)OCO4
IC50 (MT2): > 100 µM | EC50 (Human alphaherpesvirus 1 [4]): > 50 µM | EC50 (Hepatitis C virus [5]): 10 µM | EC50 (Human gammaherpesvirus 4 [6]): > 5 µM | EC50 (Human alphaherpesvirus 2 [9]): > 50 µM | IC50 (CCRF-CEM): > 100 µM | Inhibition (Hepatitis C virus [10]): 62% | EC50 [8]: > 100 µM

O=c1[nH][nH]c(=O)c2c(-c3ccc4c(c3)OCO4)c3c4c(cc(Br)c3cc12)OCO4
IC50 (MT2): > 100 µM | EC50 (Human alphaherpesvirus 1 [4]): 16 µM | EC50 (Hepatitis B virus [1]): > 10 µM | EC50 (Hepatitis C virus [5]): 3 µM | EC50 (Human gammaherpesvirus 4 [6]): > 20 µM | EC50 (Human alphaherpesvirus 2 [9]): > 20 µM | IC50 (CCRF-CEM): 28 µM | Inhibition (Hepatitis C virus [10]): 45% | EC50 [8]: 2.5 µM

O=C1OCc2c1cc1ccc3c(c1c2-c1ccc2c(c1)OCO2)OCO3 [HELIOXANTHIN]
IC50 (MT2): 2.5 µM | EC50 (Human alphaherpesvirus 1 [4]): 2 µM | EC50 (Hepatitis B virus [1]): > 1 µM | EC50 (Hepatitis C virus [5]): > 3 µM | EC50 (Human gammaherpesvirus 4 [6]): > 20 µM | EC50 (Human alphaherpesvirus 2 [9]): 35 µM | IC50 (CCRF-CEM): 30 µM | EC50 [11]: 7.3 µM | EC50 [8]: > 2.5 µM

NC(=O)c1cc2ccc3c(c2c(-c2ccc4c(c2)OCO4)c1C(=O)O)OCO3
IC50 (MT2): 5 µM | EC50 (Human alphaherpesvirus 1 [4]): 0.15 µM | EC50 (Hepatitis B virus [1]): 0.8 µM | EC50 (Hepatitis C virus [5]): 3 µM | EC50 (Human gammaherpesvirus 4 [6]): 9 µM | EC50 (Human alphaherpesvirus 2 [9]): < 0.1 µM | IC50 (CCRF-CEM): 8.4 µM | EC50 [11]: 0.45 µM | EC50 [8]: > 5 µM

Nc1ccn([C@@H]2CS[C@H](CO)O2)c(=O)n1 [LAMIVUDINE]
EC50 (Human gammaherpesvirus 4 [12]): 0.4 µM

O=C1OCc2c1cc1c(Cl)cc3c(c1c2-c1ccc2c(c1)OCO2)OCO3
IC50 (MT2): 50 µM | EC50 (Human alphaherpesvirus 1 [4]): 23 µM | EC50 (Hepatitis B virus [1]): > 60 µM | EC50 (Hepatitis C virus [5]): > 10 µM | EC50 (Human gammaherpesvirus 4 [6]): > 20 µM | EC50 (Human alphaherpesvirus 2 [9]): > 25 µM | IC50 (CCRF-CEM): 27 µM | EC50 [11]: 8.8 µM | EC50 [8]: > 50 µM

O=C(O)c1cc2ccc3c(c2c(-c2ccc4c(c2)OCO4)c1CO)OCO3
IC50 (MT2): 10 µM | EC50 (Human alphaherpesvirus 1 [4]): 9 µM | EC50 (Hepatitis C virus [5]): 10 µM | EC50 (Hepatitis B virus [13]): > 3.4 µM | EC50 (Human gammaherpesvirus 4 [6]): > 20 µM | EC50 (Human alphaherpesvirus 2 [9]): 25 µM | IC50 (CCRF-CEM): 30 µM | EC50 [11]: 2.5 µM | EC50 [8]: > 10 µM

O=C1OC(=O)c2c1cc1ccc3c(c1c2-c1ccc2c(c1)OCO2)OCO3
IC50 (MT2): > 100 µM | EC50 (Human alphaherpesvirus 1 [4]): > 50 µM | EC50 (Hepatitis B virus [1]): > 10 µM | EC50 (Hepatitis C virus [5]): > 10 µM | EC50 (Human gammaherpesvirus 4 [6]): > 20 µM | EC50 (Human alphaherpesvirus 2 [9]): > 50 µM | IC50 (CCRF-CEM): > 50 µM | EC50 [11]: 17.6 µM | EC50 [8]: > 100 µM
